Measured values: the EternaBench riboswitch data

Test system: MS2 coat protein
Assay: apparent Kd, MS2 coat protein; higher = weaker binding; RNA-MaP array; FMN 200 µM where present
Outline: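 Designs were transcribed by stalled E. coli RNA polymerase on Illumina sequencing-chip clusters. They were titrated with SNAP-549-labelled MS2 coat protein from 0.7 or 1.5 nM, doubling to 3 µM, in 100 mM Tris-HCl pH 7.5, 80 mM KCl, 4 mM MgCl2, BSA, DTT, yeast tRNA and Tween-20, without and then with constant ligand. The apparent Kd is the median of filtered per-cluster fits after normalisation of green signal to red-channel RNA signal and control-cluster median Fmax.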

[1] = designed as: OFF switch for flavin mononucleotide, no ligand
[2] = ligand present: flavin mononucleotide, designed as: OFF switch for flavin mononucleotide
[3] = designed as: ON switch for flavin mononucleotide, no ligand
[4] = ligand present: flavin mononucleotide, designed as: ON switch for flavin mononucleotide

| Sequence | apparent Kd [1] | apparent Kd [2] | apparent Kd [3] | apparent Kd [4] |
| --- | --- | --- | --- | --- |
| CUGAAUCUAGGAUAUUGUACUGCUGACAUGAGGAUCACCCAUGUAUGUUAACUCGGCCGUCGAGAAGGAGAACAUA | 36.1 nM | 27.6 nM | – | – |
| GCGUGAAAUGUAGGAUAUGACACAGGAAACUGGUCAGAAGGACAUGAGGAUCACCCAUGUAAUAAGUUCAAGAAUAACACAUGC | 33.1 nM | 75.5 nM | – | – |
| UUGGACUACGUAGGAUAUGUAGGAUUUUCCUACAUGAGGAUCACCCAUGUUAGCAUGGAAGAAGGACAGAAGGACGUGGUCCAU | – | – | 782 nM | 79.3 nM |
| GGACGUCACAUUUACAUGAGGAUCACCCAUGUCGAAAGACAUGAGGAUAUGCAUCCUAAUUGGAUGCAGAAGGCAUGGACGUCC | – | – | 335 nM | 245 nM |
| AAGAUCCCUGUUAGGAUAUAGAGAUCGCCUGGGUCCUAGAAGGAACAUGAGGAUCACCCAUGUGACGUAUAUGU | 100 nM | 228 nM | – | – |
| UUACGUCCCGUUUACAUGAGGAUCACCCAUGUCGAAAGACAUGAGGAUAUGCUACCUAAUUGGUAGCAGAAGGCAUGGACGUCG | – | – | 306 nM | 312 nM |
| UCGCUGCGAGGAUAUACAUGAGGAUCACCCAUGUGCGGGUCCGGGUUUUCGUCCAUUAGUAGAAGGCGCAGUGA | 369 nM | 46.5 nM | – | – |
| GCAGCACUCAUUAACAUGAGGAUCACCCAUGUCAAAAGACAUGAGGAUAUGCAUCUGAAGAAGAUGCAGAAGGCAUUGUGCUGC | – | – | 555 nM | 25.6 nM |
| GGAGAACAUGAGGAUCACCCAUGUGAGAGGGAUGUAGGAUAUGUGAGGAGUAAAGGAGGGACAGAAGGACAGAGAU | – | – | 45.8 nM | 43.8 nM |
| AUUUCGUCAGGAUAUCCUAGUAAUUGUUUCAUAUUUACGAAGGAGAAGGGACAUGAGGAUCACCCAUGUUGGUC | 58.7 nM | 130 nM | – | – |
| AAUUAACAUGAGGAUCACCCAUGUGAGGAUAUGAUAUUACUUGGACAGCUAUGAUCAAUCAGAAGGCACAUCUU | 22.3 nM | 28.5 nM | – | – |
| AUUAAACAUGAGGAUCACCCAUGUCAACAAAGUCGAGGAUAUGGGCAUAUUAUCUAAUAACCAGAAGGCGAAUAAU | – | – | 182 nM | 45.9 nM |
| CGAGUGUAAGGAUAUUCGGCGCCAGGGAACGACCUGGCGUAGAAGAAGGUACAUGAGGAUCACCCAUGUGGUUA | 178 nM | 18.6 nM | – | – |
| AGCACGAAAGUGCAACGAUGUACGAGAAGGACAUGAGGAUCACCCAUGUCGCUGUAACAGCAAAUGUAGGAUAUCGUACAUCGA | 5.14 nM | 5.7 nM | – | – |
| AAAUUAAGUGUGAGGAUAUGCUGGUCCUUAGAUCAGCAGAAGGCACAUGAGGAUCACCCAUGUAAUAUAUUUAA | 38.9 nM | 193 nM | – | – |
| AAUAAACAUGAGGAUCACCCAUGUGGUGGCCCAUGAGGAUAUCCGUACGCAAUGCGCACAGGAGAAGGCAUAGCCA | – | – | 33.9 nM | 90.8 nM |
| UUUUUUGUUGUGAGGAUAUCGUAUUUUUUUUGUUACGAGAAGGCACAUGAGGAUCACCCAUGUUUUUUGAUGUU | 24.8 nM | 56.7 nM | – | – |
| AAUUAGGUCACAGGAUAUACAACAUCCAUUGCUGUAGAAGGGUGUCACAAUCAUAUCUGACAUGAGGAUCACCCAUGUUUCCAC | – | – | 85.8 nM | 33.3 nM |
| AUUUUAUAAUAGAAGGAGGACUUCAUGAGGAUCACCCAUGUGUUAGUACUUAGGAUAUGUAAUAACAUGAGGAUCACCCAUGUC | – | – | 38.3 nM | 43.3 nM |
| GUGGUCAGACAUGAGGAUCACCCAUGUGGAAUAAAUAAGGAAUAGGAUAUGGAAUAUAGGAUAUACCAGAAGGGUUGGUUGGUG | – | – | 98.4 nM | 114 nM |
| AUUAACUACAUAGGAUAUUGUUACAUGAGGAUCACCCAUGUUAUAUGGGAACUAGGAAUAUUUGUCAAGAAGGAUGUGGUUACA | – | – | 232 nM | 33 nM |
| ACUGUUAAGACAGGAUAUCGAUUAUAACCUCUAAAACAUGAGGAUCACCCAUGUAGUCCGUAUUGCGAGAAGGGUCAUUUUAGU | – | – | 295 nM | 233 nM |
| UUAUUAUAUGUAGGAUAUGCAUAUUGUUGUUAUGCAGAAGGACAUGAGGAUCACCCAUGUAUAUUAUUGUUAUAUAUUAUAUAU | 23.4 nM | 36.7 nM | – | – |
| AUCAGCCCGUCAGGAUAUACGUCACUGCGUCAGCAGUGUGGUAAGAUCACAUGAGGAUCACCCAUGUAGAAGGGACGAGCUGAU | 14.2 nM | 261 nM | – | – |
| CAAUCGGCACAGAAGGGUGACAUGAGGAUCACCCAUGUAGCGUGGCACUCAGGAGGAGCCACGCCACAGGAUAUGUGCCAGCAC | – | – | 50.5 nM | 53.8 nM |
| AUGACGGCAGGAUAUACAUGAGGAUCACCCAUGUAAAUUUUUCGUUUACCUUGACCGUGUAGAAGGGCCCAACC | 14.5 nM | 16.1 nM | – | – |
| UGUGUGUGGGCAGGAUAUACAUGAAUAUAUAUGAUGUAGUAUGAUGUAACAUGAGGAUCACCCAUGUAGAAGGGCCGGUGUAUG | 122 nM | 140 nM | – | – |
| GCAGGUAUACGAGGAUAUGGGUGGUACGGACAUGAGGAUCACCCAUGUCUCCCAGAAGGCGUAGCCUAACAUUAAGAGCAGGAG | – | – | 122 nM | 22.5 nM |

| Sequence | apparent Kd [1] | apparent Kd [2] | apparent Kd [3] | apparent Kd [4] |
| --- | --- | --- | --- | --- |
| UCCGUGGCAUCUCGCGCGUGUCCACAUGAGGAUCACCCAUGUCAGGAUAUACGGAAUGUCGUUCCGUAGAAGGGACAAGGGCUG | 172 nM | 108 nM | – | – |
| GUGUGCAGAGGAUAUACAUAGGAAUAUAAUAUAAUAUAAUUACAUGAGGAUCACCCAUGUAGAAGGCUGAGUGU | 23.8 nM | 26.8 nM | – | – |
| CAGAUAGGUGUGAGGAUAUAUCGUUAGCAAUGGCUAUAGAAGGCACAUGAGGAUCACCCAUGUGAGAUUGGCGU | 21.3 nM | 20.5 nM | – | – |
| GGAUGAGAAACUCAUCCUUAACGAACAUGAGGAUCACCCAUGUAGGAUAUGCUACUCAAAGAGUAGCAGAAGGACAUGUGCCUU | 29.9 nM | 264 nM | – | – |
| GUCGGAAACGACAAUGAUAGGACUGAGGAUAUACGUAUAAAUAUCCUCACAUGAGGAUCACCCAUGUAGAAGGCAGUCCUAUCU | 13.2 nM | 167 nM | – | – |
| GGGUGAUCAGGAUAUACAGAAAUGCGAAAGCAUUUCUGUAAACAUGAGGAUCACCCAUGUAGAAGGAAACUUCA | 17.9 nM | 13.8 nM | – | – |
| UGAGAGUCAGGAUAUCGAAGGUAGUGGAGAGGAGUGUGGUACGAGAAGGGACAUGAGGAUCACCCAUGUAGGUG | 322 nM | 276 nM | – | – |
| CGGGAGUCAGGAUAUACGAACAUGUCGCCAGAUGUCAAGGUACAUGAGGAUCACCCAUGUAGAAGGGAGGAGGG | 60.5 nM | 32.7 nM | – | – |
| UGUUGUUCAGGAUAUGGUGUGUUAUACAUGAGGAUCACCCAUGUGGGUCCUGGUUUGGCCUCAGAAGGGAAUGUUG | 750 nM | 537 nM | – | – |
| CUAAAACAUGAGGAUCACCCAUGUCAACAAAGUCGAGGAUAUGGGCAAAUAAAAUAAGAACCAGAAGGCGAAUAAC | – | – | 409 nM | 36.2 nM |
| GAGCGAAAGCUCAAUGUCGAUAGCAGAAGGACAUGAAAACAUGAAAACACAUGAGGAUCACCCAUGUAGGAUAUGCUAUCGACU | 9.43 nM | 84.8 nM | – | – |
| GCGGUACAUGAGGAUCACCCAUGUCAGGAUAUCCGCUGUUUGUCGAUUGGCGGGCGGUGGAGAAGGGACCUCGC | 80.4 nM | 81.6 nM | – | – |
| CCAUCAGCGGGCGUAUCGGUUGGACAUGAGGAUCACCCAUGUAGAAGGACAGGUGUAUUUCGGCUGUAGGAUAUACAUUUGGUG | 26 nM | 79.9 nM | – | – |
| AUUAUUAUAUUAUACAUGAGGAUCACCCAUGUUAUAAGUCAUGAGGAUAUGGUUAUGUAGAUUUGCCAGAAGGCAUUUAACUUA | – | – | 14.9 nM | 9.91 nM |
| GGAUGACAAAGUCAUCCAAUACGACAUGAGGAUCACCCAUGUUAGGAUAUGCUACUCAAAGAGUAGCAGAAGGACAUGUGCCUU | 23.7 nM | 33.4 nM | – | – |
| GAUGAGGUAGGAUAUACGAUAAUAUAGGGUAGAUAUAUAACACAUGAGGAUCACCCAUGUAGAAGGACCAGUAG | 33.5 nM | 73.4 nM | – | – |
| AAAUACCGGUGAGGAUAUUUUUAAUAGAGCUUUAUGAUAUACAUGAGGAUCACCCAUGUUACGUUAAAGAAGGCAUCGGAUAAA | 18.4 nM | 16.6 nM | – | – |
| AUAUGAUUAAGAGGAUAUAUACAACAUGAGGAUCACCCAUGUACCCAUGUAGUAGAAGGUUUGUUUUUAUAUAAUAAUAUAAUU | – | – | 74.8 nM | 52.1 nM |
| AAACUGCCACAUGAGGAUCACCCAUGUAAAUAAAGUAUUUGGAGAAGGGCGAUAGCAAAGCUAUCGCAGGAUAUCCUCAGGCAG | – | – | 801 nM | 87.9 nM |
| CAGGUAGACUGAGGAUAUACAAUAAACAGCUAGUCUAUCUAGCUGCUCACAUGAGGAUCACCCAUGUAGAAGGCAGUCUGCCUG | 18.7 nM | 45.1 nM | – | – |
| AGGUAACAUGAGGAUCACCCAUGUCAGGAUAUCAGUAAGAUGAGUAUAGAAUAGAGUAUGAGAAGGGACUAUAU | 36.5 nM | 28.6 nM | – | – |
| AAACAUGUCCGAGGAUAUCUGGAAACAUUUCCGAGAGAAGGCGGACAUGAGGAUCACCCAUGUCUCUCCUCAUCAAAUCCAAGU | 8.44 nM | 80.7 nM | – | – |
| UUACUACAUGAGGAUCACCCAUGUCAGGAUAUUGUCUAUACCUUGGAAUACGUGUCGACAAGAAGGGACUAUAU | 21.1 nM | 24 nM | – | – |
| GUGUACAGAGGAUAUAUAUGAGCUAGGAAACUAGCAAGAUCACAUGAGGAUCACCCAUGUAGAAGGCUGUACAC | 114 nM | 1210 nM | – | – |
| AAGUACGUAAAGAAGGCGCGGGCAACCAUUCUGCGAGGAUAUUUACAUGAGGAUCACCCAUGUGCAUGGGAUCGAGAAGAAUUG | 159 nM | 41.9 nM | – | – |
| UUUGUUUUGCAAGGAUAUGUUUAAUUUUAGUUUCCUUACACAUGAGGAUCACCCAUGUUAUACUUACAGAAGGUGCGUAAUUUG | 149 nM | 136 nM | – | – |
| GUGGUCAGACAUGAGGAUCACCCAUGUGGAAUAAAUAACAACUAGGAUAUGUAAUAUAGGAUAUAACAGAAGGAGUGAUUGGUG | – | – | 168 nM | 138 nM |
